Data published in PubChem BioAssay AID588760 (Johns Hopkins Ion Channel Center, 2011).
Calls of active or inactive are those of the source.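 Rule for the calls: active = fitted dose response curve and peak inhibition of the Kir2.1 potassium channel above 30% at some dose; inactive = no dose response or no inhibition at any dose.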

Biological target: Inward rectifier potassium channel 2 (Mus musculus) (UniProt P35561)
Assay: Kir2.1 channel inhibition, specificity check, SAR follow-up, selectivity assay for KCNK9 inhibitor project, cell-based, FluxOR thallium flux, CRC round 3 (AID 588760)
Details: Kir2.1-expressing cells, 20 min; series mostly up to 30 µM; thallium flux ratio, lower = inhibition: at the top concentration
How it was run: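 Material: FluxOR-loaded Kir2.1 HEK293 cells | Times: 90 min dye load, 20 min compound, RT | Technique: Kinetic fluorescence of thallium-sensitive dye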

Chain of Inward rectifier potassium channel 2 (Mus musculus) (P35561 whole entry, looked up): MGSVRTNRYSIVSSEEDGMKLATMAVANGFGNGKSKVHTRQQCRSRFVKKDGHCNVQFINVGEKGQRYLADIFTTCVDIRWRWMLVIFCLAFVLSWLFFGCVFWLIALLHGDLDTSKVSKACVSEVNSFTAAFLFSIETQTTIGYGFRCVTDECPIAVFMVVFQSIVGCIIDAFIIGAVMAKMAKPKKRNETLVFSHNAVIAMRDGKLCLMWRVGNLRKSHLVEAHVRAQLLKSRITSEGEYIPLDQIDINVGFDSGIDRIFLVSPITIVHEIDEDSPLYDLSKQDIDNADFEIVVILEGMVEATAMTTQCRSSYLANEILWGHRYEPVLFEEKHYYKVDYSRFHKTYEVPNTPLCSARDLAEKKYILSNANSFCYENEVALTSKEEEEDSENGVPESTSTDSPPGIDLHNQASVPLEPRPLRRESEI

Thallium flux ratio, lower = inhibition, inactive:
CC(C1CC2CCC1C2)n1cnnc1-c1ccco1 (stereo unspecified) 1.88
COc1cc(OC)cc(-c2n[nH]c(=S)n2C(C)C2CC3CCC2C3)c1 (stereo unspecified) 1.79
CC(CC1CC2CCC1C2)n1c(-c2ccco2)n[nH]c1=S (stereo unspecified) 1.05
CC(C1CC2CCC1C2)N(C)C(=O)c1ccco1 (stereo unspecified) 1.97
CC(C1CC2CCC1C2)n1c(SC(F)F)nnc1-c1ccco1 (stereo unspecified) 0.755
CC(C1CC2CCC1C2)n1c(-c2cccnc2)n[nH]c1=S (stereo unspecified) 1.93
COc1ccccc1C(=O)Nc1cc(NC(=O)c2ccccc2C(C)C)ccc1F 1.84
C[C@@H](C1CCCCC1)n1c(-c2ccco2)n[nH]c1=S 1.59
CC(C1CC2CCC1C2)n1c(-c2cccs2)n[nH]c1=S (stereo unspecified) 1.23
CC(C1CC2CCC1C2)n1c(SCC(=O)c2ccc(Cl)c(Cl)c2)nnc1-c1ccco1 (stereo unspecified) 1.98
CC(C1CC2CCC1C2)n1c(SCC#N)nnc1-c1cccs1 (stereo unspecified) 1.26
CC(C1CC2CCC1C2)n1c(-c2cccc(F)c2)n[nH]c1=S (stereo unspecified) 1.67
S=c1[nH]nc(-c2ccco2)n1CC1CC2CCC1C2 (stereo unspecified) 1.13
CSc1nnc(-c2ccco2)n1C(C)C1CC2CCC1C2 (stereo unspecified) 0.744
CC(C1CCCCC1)n1c(-c2ccco2)n[nH]c1=S (stereo unspecified) 1.24
COc1cccc(C(=O)CSc2nnc(-c3ccco3)n2C(C)C2CC3CCC2C3)c1 (stereo unspecified) 1.4
COc1ccccc1C(=O)Nc1cccc(NC(=O)c2cccc3ccccc23)c1 1.82
CC(CCC1CCCC1)n1c(-c2ccco2)n[nH]c1=S (stereo unspecified) 1.18
COc1ccc(C(=O)CSc2nnc(-c3ccco3)n2C(C)C2CC3CCC2C3)cc1OC (stereo unspecified) 1.32
COc1cccc(-c2n[nH]c(=S)n2C(C)C2CC3CCC2C3)c1OC (stereo unspecified) 1.62

outcome, inactive:
CC(C1CC2CCC1C2)n1c(-c2ccc(N(C)C)cc2)n[nH]c1=S (stereo unspecified)
